Reference: the EternaBench riboswitch data

Tested on: MS2 coat protein
Experiment: apparent Kd, MS2 coat protein; higher = weaker binding; RNA-MaP array; FMN 200 µM where present
Summary of the method: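 The titrant was SNAP-549-labelled MS2 coat protein, run from 0.7 or 1.5 nM in doubling steps to 3 µM. It was applied to designs transcribed by stalled E. coli RNA polymerase on Illumina sequencing-chip clusters, without ligand first and then with constant ligand, in 100 mM Tris-HCl pH 7.5, 80 mM KCl, 4 mM MgCl2, BSA, DTT, yeast tRNA and Tween-20. The apparent Kd is the median of filtered per-cluster binding-curve fits, with green signal normalised to red-channel RNA signal and control-cluster median Fmax.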

[1] = designed as: ON switch for flavin mononucleotide, no ligand
[2] = ligand present: flavin mononucleotide, designed as: ON switch for flavin mononucleotide
[3] = designed as: OFF switch for flavin mononucleotide, no ligand
[4] = ligand present: flavin mononucleotide, designed as: OFF switch for flavin mononucleotide

Sequence	apparent Kd [1] [nM]	apparent Kd [2] [nM]	apparent Kd [3] [nM]	apparent Kd [4] [nM]
GUGGUCAGACAUGAGGAUCACCCAUGUGGAAUAAAUAAGGAGAAGGAUAUGAAAUAUAGGAUAUAUCAGAAGGUCUGGUUGGUG	72.2	77.1	–	–
AAUUGACACGUAGGAUAUCGCUCUAAUUAAACACGAGAAGGACGUACAUGAGGAUCACCCAUGUUAAAUGGUGUAGAUAAGUUG	–	–	172	479
AUUUAAAUGUCAGGAUAUGUCGGUAUAUACUCGGUAGAAGGGAUAAUUAUACUCAAGUACAUGAGGAUCACCCAUGUUAAAUCA	21.1	14	–	–
GCCACAGCAGGAUAUUCAAUAAUUCACAUGAGGAUCACCCAUGUCGAGCGAAAGCUCGAGGGAGAAGGGCUGUGGC	–	–	39.5	13.7
AGUGUCAUCGAGAAGGCCUCAACAUGAGGAUCACCCAUGUUGUAAUAUGGGAGGAUAUCGAUGAUACAGCUACGUUUCGUAGCG	19.9	5.82	–	–
AAGGAGUAAGGAUAUGCUGCUCGUCACUUGCGUGAUGAGUAGCAGAAGGUACAUGAGGAUCACCCAUGUAAAAA	–	–	24.5	18.3
AUCCUACAUGAGGAUCACCCAUGUGACGCCUCGAUAGGAUAUGCGUGUGCCUUGGCGCAUGCAGAAGGAUUGUUGC	149	195	–	–
ACAUAAAUUCGAGGAUAUCGGUGAUAUAAUUUACGAGAAGGCGAUAAAAGUUGUAAACUUAUAGACAUGAGGAUCACCCAUGUA	34.8	34	–	–
UGGGUAAAUGUAGGAUAUUUAUAUUAAUAAUAUGGAGAAGGACAUGAGGAUCACCCAUGUACAGGGAAUUACCCAUUUCCUCUC	–	–	940	877
GUCAGCUCGUGAGGAUAUACAUCACUGCUUCGGCAGUGUAUUAAAAUAACAUGAGGAUCACCCAUGUAGAAGGCACGAGCUGAU	–	–	4.69	5.51
CAGUACGGAGGAUAUACAUGAGGAUCACCCAUGUGAGAAAUACUAGUGAGGUCGAUUAGUAGAAGGCUGUACUG	–	–	40.5	579
GGUGCGAGUGUGAGGAUAUGCUGGUCGUAAGAUCAGCAGAAGGCACAUGAGGAUCACCCAUGUGAAAACGUACC	–	–	22.3	145
AAUAUGUUAGGAUAUGCUGCUCGUCACAAAAGUGAUGAGUAGCAGAAGGGACAUGAGGAUCACCCAUGUAAAGA	–	–	36.6	29.6
GCAAUAGCAUGAGGAUAUGUUGGAGUUUAGACAGCAGAAGGCAUGUCAUAAGACAUGAGGAUCACCCAUGUAGUUACAAUGGCA	22.6	11.5	–	–
CAAUUCGCACAGAAGGGUGACAUGAGGAUCACCCAUGUAGCGUGGCACUCAGGAGGAGCCACGCCACAGGAUAUGUGCGGGCAC	33.4	33.8	–	–
GCAGCGUAUGUAGGAUAUCGGUCAGUUUCUGAUCGAGAAGGACAUGAGGAUCACCCAUGUAAAUUUCCGACUUUGUCGGGCUGC	–	–	7.04	8.73
CGUCGAUACCAGAAGGACAUGAGGAUCACCCAUGUAGGAUAUGGGUGACCGGGAUGGCAGACAUGGUGCCCGGGCACAUGCGAC	70	9.82	–	–
GAUCAUGCAGGAUAUACAUUAACCAUGAAAACAUGGUUGUAACAUGAGGAUCACCCAUGUAGAAGGGCAUGAUC	–	–	14.2	21.3
UGAAUGGCAGGAUAUACAUGAGGAUCACCCAUGUUGCUGCUCUAUAUGCCGUCCUUGAGUAGAAGGGUCAUUUA	–	–	19.2	32.5
GUUAACGCAUGAGGAUAUGCUCACAUUUCAAGAGCAGAAGGUAUGUCUAUAGACAUGAGGAUCACCCAUGUAUUUAUCAUUGAA	166	42.5	–	–
AAAAAUCCAGCGCAGGAUAUCGCAGGGUGCACAUGAGGAUCACCCAUGUGUACCCAAACACCCUGCGAGAAGGGCGUUGGAAAAAA	11.2	9.68	–	–

Sequence	apparent Kd [1] [nM]	apparent Kd [2] [nM]	apparent Kd [3] [nM]	apparent Kd [4] [nM]
CUCAAACAUGAGGAUCACCCAUGUGUUGUCAUGGGAGGAUAUCCCAGUUCGUUGUAGUCGGGAGAAGGCCUAUGUC	67.4	28.6	–	–
GUAUCUUAUGAGAAGGCGAUCAUGAAACAUGAUCGAGGAUAUCAUGAAAACAUGAGGAUCACCCAUGUAUGGGUAUUAUGGUAC	63.5	43.7	–	–
AGCCGAGUAGGAUAUGCAUACUUACAGGAAAGCUGUAUGGUACAUGAGGAUCACCCAUGUAGAAGGGCUCUGAA	–	–	25	21.2
GUGGUGGGUUGAGGAUAUUGGUUGUUGUUGUCCCACAUGAGGAUCACCCAUGUGGGUUGUGGUUUUGAGAAGGUUGGUUGCUGG	18.3	15.5	–	–
AAGAUCGGAGGAUAUGAAAGGCGUUACAUGAGGAUCACCCAUGUCGGUUUCAUGUUCGUCUCAGAAGGCCGACUCC	–	–	84.7	311
CUCGUGUGAGGAUAUUCGGGCGGGCUCGUUUGGGUUUGUUUGGAGAAGGUACAUGAGGAUCACCCAUGUGCUGG	–	–	51	175
GCCAUCGCAUGAGGAUAUGCUCCGGUUUCCGGAGCAGAAGGUAUGUCAUAAGACAUGAGGAUCACCCAUGUAGUUAAGAUGGCA	252	30	–	–
GGAUUUUACUAGUUUUCUAUACAUGAGGAUCACCCAUGUUUUUAGGAUAUCAGCGUGAAACACGCUGAGAAGGAAGAACAAUCC	–	–	15.4	18.5
GGAAAACAUGAGGAUCACCCAUGUGAAAACGUGGGAGGAUAUGGAUGGAAACCAUACUGUCCAGAAGGCCCAUGUC	67.6	18.9	–	–
GUCACGAAUGUAGGAUAUCGAGUGGAUAACACUCGAGAAGGACAUGAGGAUCACCCAUGUAAAAUGAAAGAUAAUAAACGUGAC	–	–	17.6	50.5
ACAUGAGGAUCACCCAUGUAUUACAUGGUUAAGUUUAUUAACAGAAGGCGAAAAUACUUAUUGUUCGAGGAUAUGUAAUCAAUU	–	–	38	54.3
AGACCCUGAACGAAAUCAUACAGUCAGGAUAUACAUGAGGAUCACCCAUGUGCGUACCAACUCGUGUAGAAGGGACUUUCAGGG	–	–	12.3	30.2
UAGCUCCAUGUGAGGAUAUAGACUCGGACCCGGGAUUAGAAGGUACAUGAGGAUCACCCAUGUAUCCAACUUGU	–	–	15.3	16.6
UUUGUUUUGCAAGGAUAUGUUUAAUUUUAUUUUCCUUACACAUGAGGAUCACCCAUGUUAUUCUUACAGAAGGUGCGUAAUUUG	–	–	165	166
CAUGUCCUCACAGGAUAUGCACCACUUUGUGGUGCAGAAGGGUGGAUACAUGAGGAUCACCCAUGUGGACAUGAUAUAUUUAAU	608	57.2	–	–
UGGAAACAUGAGGAUCACCCAUGUAAAAGGUGGUUAGGAUAUGCAAAACGGAAAACGAAAGCAGAAGGGACAAAAA	412	302	–	–
UGUUGAUAGCAGAAGGACAUGAGGAUCACCCAUGUAAGGAUACAAAUAUAUGUAGGAUAUGCUAUUGACUAAGAGUGAGCGUUC	–	–	8.55	18.9
AGUGCGUAUGUGAGGAUAUGCUGGUCCUUGGAUCGGCAGAAGGCACAUGAGGAUCACCCAUGUGGUGUCGUACC	–	–	244	34
UUCAUGUGAGGAUAUGUGUACUGCUUUCUGUUUAGAUGUACACAGAAGGCACAUGAGGAUCACCCAUGUAGUAC	–	–	45.5	31.8
UAGAAGUCAGGAUAUCCAGCUCGUCACUUGCGUGAUGAGUUGGAGAAGGGACAUGAGGAUCACCCAUGUAAAGC	–	–	53.7	46.5
GCGCAUGUCACAGGAUAUCCCAUAGUGUACAUGAGGAUCACCCAUGUACUGCAAUGCAGACACAAGGAGAAGGGUGAGACUCGU	84.8	96.7	–	–
